Assay results of several laboratories.
Each line is one published result; the experiments were not run side by side.
Target: Receptor tyrosine-protein kinase erbB-3 (ERBB3, Homo sapiens, UniProt P21860)

For `Cc1c(C(=O)O)cc(-c2ccc(C3CCNCC3)cc2)c2ccc(-c3ccc(C(F)(F)F)cc3)cc12`, the remaining binding was 86% (binding, competition with immobilised ligand; 1 µM).
The remaining binding of `Cc1cnn2ncc(-c3ccnc(N(C)C)n3)c2c1` is reported as 100% (binding; 1 µM).
The remaining binding of `O=C(Nc1ccc(Oc2ccc(F)cc2)cc1)N1CCc2ncccc2[C@H]1c1ccc(F)cc1` is reported as 100% (cell-free assay, competition with immobilised ligand; 1 µM).
`C[C@@H](c1ccc(-n2cnc3c(N)ncnc32)cc1)N1CCc2nn(C)c(Cc3ccccc3)c2C1=O` has a remaining binding of 55% (binding, competition with immobilised ligand; 0.1 µM).
With `O=C(Nc1c[nH]nc1C(=O)NC1CCNCC1)c1cc(F)cc(F)c1` the remaining binding was 86% (binding, competition with immobilised ligand; 1 µM).
For `C[C@@H]1CCN(c2nccc(-c3cnn4ncccc34)n2)C1`, the remaining binding was 100% (binding; 1 µM).
For `O=C(c1ccc(Nc2ncc(Cl)c(-c3ccc(Cl)s3)n2)cc1)N1CCC(N2CCCC2)CC1`, the remaining binding was 100% (binding, competition with immobilised ligand; 1 µM).
For `C[C@H](NC(=O)c1cnc2n1[C@](C)(Cc1ccc(C#N)cc1)C(=O)N2c1cc(Cl)c(F)c(Cl)c1)C(=O)NC1(c2ccccn2)CC1`, the remaining binding was 100% (cell-free assay, competition with immobilised ligand; 1 µM).
With `FC(F)(F)Oc1cccc(-c2cnc3ccc(-c4ccncc4)nn23)c1` the remaining binding was 19% (cell-free assay, competition with immobilised ligand; 5 µM).
For `COc1cnc(Nc2cccc(S(N)(=O)=O)c2)nc1N1CCN(c2ccccc2)CC1`, the remaining binding was 88% (binding, competition with immobilised ligand; 1 µM).
The remaining binding of `O=C(c1ccc(Nc2nccc(-c3cc4ccccc4s3)n2)cc1)N1CCC(N2CCCC2)CC1` is reported as 100% (binding, competition with immobilised ligand; 1 µM).
`CC(C)(O)c1cncc(-c2nc3ccc(F)cc3n2C2CC2)c1` has a remaining binding of 80% (cell-free assay, competition with immobilised ligand; 1 µM).
The remaining binding of `CN(c1nccc(-c2cnn3ncccc23)n1)C1CC1` is reported as 100% (binding; 1 µM).
For `Nc1ncc2c(n1)-c1c([nH]c3ccc(C#CC4CC4)cc13)CCCC2`, the remaining binding was 100% (binding, competition with immobilised ligand; 1 µM).
`CN(C)c1ncc(F)c(-c2cnn3ncccc23)n1` has a remaining binding of 100% (binding; 1 µM).
`CC(=O)N1CCC(c2ccc(C(=O)NC(=N)N)cc2C(F)(F)F)CC1` has a remaining binding of 98% (cell-free assay, competition with immobilised ligand; 1 µM).
The remaining binding of `CN(C)c1nccc(-c2cnn3ncccc23)n1` is reported as 87% (binding; 1 µM).
For `C[C@H](c1ccc(F)cc1)N(Cc1cccc(C(=O)O)c1)C(=O)c1cnc2ccccc2c1`, the remaining binding was 68% (cell-free assay, competition with immobilised ligand; 1 µM).
`COc1ccnn2ncc(-c3ccnc(N(C)C)n3)c12` gave a remaining binding of 100% (binding; 1 µM).
With `C=CC(=O)N1CCC(C(=O)NCC(=O)N2CCN(c3nc(-c4cnc(N)nc4C(F)F)nc(N4CCOCC4)n3)CC2)CC1` the remaining binding was 84% (binding, competition with immobilised ligand; 1 µM).
For `N[C@@H]1CCN(c2nccc(-c3cnn4ncccc34)n2)C1`, the remaining binding was 100% (binding; 1 µM).
With `O=C(NCCCN1CCOCC1)c1ccc(Nc2nccc(-c3cc4ccccc4s3)n2)cc1` the remaining binding was 86% (binding, competition with immobilised ligand; 1 µM).
